# Test results published in ChEMBL document CHEMBL2413051, “Antibacterial activity of quinoxalines, quinazolines, and 1,5-naphthyridines” (2013).
# The source made the active and inactive calls. The calls are words filed in the database; no cut-off is given here.
# What was measured:
# [1] = target: T1, Cell division protein FtsZ (Staphylococcus aureus) (UniProt P0A031); experiment: Stimulation of purified Staphylococcus aureus FtsZ polymerization at 40 ug/ml by microtiter plate based light-scattering assay
# T1 sequence (whole entry): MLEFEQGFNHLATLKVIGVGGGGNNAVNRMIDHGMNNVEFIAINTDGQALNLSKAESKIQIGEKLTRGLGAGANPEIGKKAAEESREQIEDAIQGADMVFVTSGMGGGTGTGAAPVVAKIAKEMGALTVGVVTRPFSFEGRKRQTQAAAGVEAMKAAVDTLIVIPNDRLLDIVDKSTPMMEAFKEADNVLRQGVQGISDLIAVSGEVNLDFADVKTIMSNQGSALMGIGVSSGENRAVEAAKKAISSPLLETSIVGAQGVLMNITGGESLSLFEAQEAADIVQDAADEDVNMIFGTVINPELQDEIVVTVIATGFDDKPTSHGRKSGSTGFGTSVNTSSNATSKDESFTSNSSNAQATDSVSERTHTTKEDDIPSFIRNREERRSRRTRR
# [2] = target: T1, Cell division protein FtsZ (Staphylococcus aureus); experiment: Stimulation of purified Staphylococcus aureus FtsZ polymerization at 40 ug/ml by microtiter plate based light-scattering assay in presence of 10 mM depolymerizing agent GDP
# Staphylococcus aureus [3] = experiment: Bactericidal activity against methicillin-sensitive Staphylococcus aureus 8325-4; type: functional
# In short: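 MBC against MSSA strain 8325-4, determined per a previously described method; paired MIC by CLSI broth microdilution, MIC being lowest concentration giving ≥90% growth inhibition.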
# Staphylococcus aureus [4] = experiment: microbe, parasite or virus in culture; type: functional; settings: 8325-4
# Enterococcus faecalis [5] = experiment: microbe, parasite or virus in culture; type: functional; settings: ATCC 19433
# Staphylococcus aureus [6] = experiment: Bactericidal activity against methicillin-resistant Staphylococcus aureus ATCC 33591; type: functional
# Enterococcus faecalis [7] = experiment: Bactericidal activity against vancomycin-resistant Enterococcus faecalis ATCC 51575; type: functional
# Enterococcus faecalis [8] = experiment: microbe, parasite or virus in culture; type: functional; settings: ATCC 51575
# Enterococcus faecalis [9] = experiment: Ratio of MBC to MIC for vancomycin-resistant Enterococcus faecalis ATCC 51575; type: functional
# In short: (§1)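 Ratio of MBC to MIC, both in µg/mL. MIC was found by CLSI broth microdilution as the lowest concentration giving ≥90% growth inhibition. MBC was found by a previously described method. Per CLSI, a ratio of 1–2 is read as bactericidal and ≥8 as bacteriostatic.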
# Staphylococcus aureus [10] = experiment: microbe, parasite or virus in culture; type: functional; settings: ATCC 33591
# Staphylococcus aureus [11] = experiment: Ratio of MBC to MIC for methicillin-sensitive Staphylococcus aureus 8325-4; type: functional
# [12] = target: T1, Cell division protein FtsZ (Staphylococcus aureus); experiment: Stimulation of purified Staphylococcus aureus FtsZ polymerization at 80 ug/ml by microtiter plate based light-scattering assay
# Staphylococcus aureus [13] = experiment: Ratio of MBC to MIC for methicillin-resistant Staphylococcus aureus ATCC 33591; type: functional; in short: as §1
SMILES,Activity [1],Activity [2],MBC (Staphylococcus aureus [3]) [µg/mL],MIC (Staphylococcus aureus [4]) [µg/mL],MIC (Enterococcus faecalis [5]) [µg/mL],MBC (Staphylococcus aureus [6]) [µg/mL],MBC (Enterococcus faecalis [7]) [µg/mL],MIC (Enterococcus faecalis [8]) [µg/mL],Ratio (Enterococcus faecalis [9]),MIC (Staphylococcus aureus [10]) [µg/mL],Ratio (Staphylococcus aureus [11]),Activity [12],Ratio (Staphylococcus aureus [13])
C[n+]1cc(-c2cccc(C(C)(C)C)c2)nc2ccccc21.[I-],inactive,Active,16,2,8,16,64,16,4,2,8,–,–
c1ccc(-c2cccc(-c3cnc4ccccc4n3)c2)cc1,–,Active,–,> 64,> 64,–,–,> 64,–,> 64,–,–,–
C[n+]1cc(-c2ccc(C(C)(C)C)cc2)nc2ccccc21.[I-],–,Active,8,0.5,16,16,64,16,4,1,16,–,–
c1ccc(-c2cnc3ccccc3n2)cc1,–,Active,–,> 64,> 64,–,–,> 64,–,> 64,–,–,–
COC(=O)c1cc(-c2ccc(C(C)(C)C)cc2)cc(-c2c[n+](C)c3ccccc3n2)c1.[I-],–,Active,–,1,4,–,–,4,–,1,–,–,–
CC(C)(C)c1ccc(-c2ncnc3c(CN)cccc23)cc1,–,Active,–,32,64,–,–,64,–,64,–,–,–
Fc1cccc(-c2cnc3ccccc3n2)c1,–,Active,–,> 64,> 64,–,–,> 64,–,> 64,–,–,–
CN[C@H](CC(C)C)C(=O)N[C@H]1C(=O)N[C@@H](CC(N)=O)C(=O)N[C@H]2C(=O)N[C@H]3C(=O)N[C@H](C(=O)N[C@H](C(=O)O)c4cc(O)cc(O)c4-c4cc3ccc4O)[C@H](O)c3ccc(c(Cl)c3)Oc3cc2cc(c3O[C@@H]2O[C@H](CO)[C@@H](O)[C@H](O)[C@H]2O[C@H]2C[C@](C)(N)[C@H](O)[C@H](C)O2)Oc2ccc(cc2Cl)[C@H]1O [VANCOMYCIN],–,–,1,–,1,4,–,> 64,–,–,–,–,–
CC(=N)NCc1cccc2c(-c3ccc(C(C)(C)C)cc3)ncnc12,–,Active,–,32,64,–,–,64,–,64,–,–,–
CC(C)(C)c1ccc(-c2cccc3c(CNC(=N)N)ncnc23)cc1,–,Active,–,16,> 64,–,–,> 64,–,64,–,–,–
CC(C)(C)c1ccc(-c2ncnc3c(CNC(=N)N)cccc23)cc1,–,Active,8,4,32,16,64,32,2,8,2,Active,–
CC(C)(C)c1ccc(-c2ccnc3c(CNC(=N)N)ccnc23)cc1,–,Active,8,8,32,16,64,64,1,8,1,Active,2
CC(C)(C)c1ccc(-c2cnc3c(CNC(=N)N)cccc3n2)cc1,Active,Active,4,4,8,8,16,16,1,4,1,–,2
CC(C)(C)c1ccc(-c2cnc3ccccc3n2)cc1,–,Active,–,> 64,> 64,–,–,> 64,–,> 64,–,–,–
CC(C)(C)c1cccc(-c2cnc3c(CNC(=N)N)cccc3n2)c1,Active,Active,4,4,8,8,32,16,2,4,1,–,2
CN(C)[C@@H]1C(O)=C(C(N)=O)C(=O)[C@@]2(O)C(O)=C3C(=O)c4c(O)cccc4[C@@](C)(O)[C@H]3C[C@@H]12 [TETRACYCLINE],–,–,–,0.06,0.5,–,–,> 64,–,64,–,–,–
